Results from different studies.
Each line is one published result; the experiments were not run side by side.
Target: Mitogen-activated protein kinase 9 (MAPK9, Homo sapiens, UniProt P45984)

Cc1cnc(NC2CCOCC2)nc1-n1cnc(C(=O)NC(CN)c2cc(F)cc(Cl)c2)c1 (centres unmarked)
remaining activity (enzyme activity, inhibitor, radiometric; 1 µM): 72%

COc1ccc2c(O[C@@H]3C[C@H]4C(=O)N[C@]5(C(=O)O)CC5/C=C\CCCCC[C@H](NC(=O)OC5CCCC5)C(=O)N4C3)cc(-c3csc(NC(=O)C(C)C)n3)nc2c1C (some centres unmarked)
remaining binding (cell-free assay, competition with immobilised ligand; 1 µM): 71%

Oc1cccc(-c2nc(N3CCOCC3)c3oc4ncccc4c3n2)c1
remaining signal (cell-free assay; 0.5 µM): 89.4%

CNC(=O)c1ccc(Nc2ncc(C(F)(F)F)c(NCc3nccnc3N(C)S(C)(=O)=O)n2)cc1
remaining binding (cell-free assay, competition with immobilised ligand; 0.1 µM): 95%

CNC(=O)c1cc(Oc2ccc(NC(=O)Nc3ccc(Cl)c(C(F)(F)F)c3)cc2)ccn1
inhibition (enzyme activity, inhibitor; 10 µM): 54%

COc1cc(Nc2cnc(C#N)c(O[C@H](C)CN(C)C)n2)ncc1-c1cnn(C)c1
remaining activity (enzyme activity, inhibitor, radiometric; 1 µM): 98%

Cn1c2c(Cl)c(Cl)ccc2c2cn[nH]c(=O)c21
ΔTm (thermal stability, DSF; 10 µM): 0 °C

CN(C)C(=O)Cn1cc(-c2nc([C@@](C)(c3ccc(-c4cnc(N)nc4)cc3)C3CC3)no2)cn1
remaining binding (cell-free assay, competition with immobilised ligand; 1 µM): 75%

Cc1ccc(C(=O)Nc2ccc(CN3CCN(C)CC3)c(C(F)(F)F)c2)cc1C#Cc1cnc2cccnn12
remaining activity (enzyme activity, inhibitor; 23.5 nM): 62%

Cc1cc(NC(=O)c2cccc(S(F)(F)(F)(F)F)c2)cc(-n2ccn3nc(-c4cccnc4)cc23)c1
remaining binding (cell-free assay, competition with immobilised ligand; 1 µM): 76.9%

Nc1nc(Nc2ccccc2)sc1C(=O)c1c(F)cccc1F
remaining activity (enzyme activity, inhibitor; 10 µM): 81%

Cn1c2c(c3ccc(Cl)c(Cl)c31)C(C#N)C1(CCCC1)NC2=O (centres unmarked)
ΔTm (thermal stability, DSF; 10 µM): -0.1 °C

O=C(Nc1cnn(-c2csc(C(=O)NC3COC3)c2)c1)Nc1c(F)cccc1Cl
remaining activity (enzyme activity, inhibitor; 5 µM): 22.7%

Cc1ccc(NC(=O)c2ccc(C)c(C(F)(F)F)c2)cc1C#Cc1nn(C2CCC(O)CC2)c2ncnc(N)c12 (centres unmarked)
remaining signal (cell-free assay; 10 µM): 13%

Nc1ncnc2occ(-c3ccc(NC(=O)Nc4cc(C(F)(F)F)ccc4F)cc3)c12
remaining signal (cell-free assay, inhibitor; 20 µM): 0%

Clc1ccc(Nc2nnc(Cc3ccncc3)c3ccccc23)cc1
remaining signal (cell-free assay; 0.5 µM): 97.5%

N#CC1c2c([nH]c3c(Cl)c(Cl)ccc23)C(=O)NC12CCCCC2 (racemic)
ΔTm (thermal stability, DSF; 10 µM): 0.7 °C

CNC(=O)Nc1ccc2c(c1)CC[C@@]21OC(=O)N(CC(=O)N(Cc2ccc(F)cc2)[C@@H](C)C(F)(F)F)C1=O
remaining binding (cell-free assay, competition with immobilised ligand; 1 µM): 70%

O=C1Nc2ccc(Cl)cc2C1=Cc1cc(Cl)c(O)c(Cl)c1
remaining signal (cell-free assay; 0.5 µM): 100%

CC(C)(O)c1cncc(-c2nc3ccc(F)cc3n2C2CC2)c1
remaining binding (cell-free assay, competition with immobilised ligand; 1 µM): 100%

CC(C)(C)c1nc(-c2cccc(NS(=O)(=O)c3c(F)cccc3F)c2F)c(-c2ccnc(N)n2)s1
remaining activity (enzyme activity, inhibitor, radiometric; 1 µM): 105%

COc1cc2ncnc(Nc3ccc(Oc4ccccc4)cc3C)c2cc1OC
inhibition (enzyme activity, inhibitor; 1 µM): 5%

Cc1ccc(C(=O)NCc2ccsc2)cc1C#Cc1cn(C(C)C)c2ncnc(N)c12
activity vs control (enzyme activity, inhibitor; 1 µM): 85%

Cn1c2c(Cl)c(Cl)ccc2c2cc(N)[nH]c(=O)c21
ΔTm (thermal stability, DSF; 10 µM): 0.7 °C

Cc1sc(C(=O)NC2COC2)cc1-n1cc(NC(=O)Nc2c(F)cccc2Cl)cn1
remaining activity (enzyme activity, inhibitor; 10 µM): 51.9%

CC(C)CC(=O)N1CCc2nc(-c3ccc(Br)cc3)nc(N(C)Cc3ccccc3)c2C1
remaining binding (cell-free assay, competition with immobilised ligand; 0.1 µM): 72%

CC(C)(C)C(=O)c1sc(NC2CCCCC2)nc1N
remaining activity (enzyme activity, inhibitor; 10 µM): 90%

Cn1c(=O)n(-c2ccc(C(C)(C)C#N)cc2)c2c3cc(-c4cnc5ccccc5c4)ccc3ncc21
remaining activity (enzyme activity, inhibitor; 10 µM): 89%

O=C1CCc2cc(Nc3cc(OC4CCOCC4)c([N+](=O)[O-])cc3Cl)ccc2N1
remaining binding (cell-free assay, competition with immobilised ligand; 1 µM): 86%

CC1(C)NC(=O)c2[nH]c3c(Cl)c(Cl)ccc3c2C1C#N (centres unmarked)
ΔTm (thermal stability, DSF; 10 µM): 0.8 °C

C[S+]([O-])c1ccc(-c2nc(-c3ccncc3)c(-c3ccc(F)cc3)[nH]2)cc1 (centres unmarked)
remaining signal (cell-free assay; 0.5 µM): 100%

FC(F)c1nc2ccccc2n1-c1nc(N2CCOCC2)nc(N2CCOCC2)n1
remaining activity (enzyme activity, inhibitor; 10 µM): 87%
